According to ChEMBL document CHEMBL3853323, “Small Antimicrobial Agents Based on Acylated Reduced Amide Scaffold” (J Med Chem, 2016):
In brackets after ≈: the same amount, converted by molar mass. Activity calls are given as the source filed them. The rule behind the calls is not given here.

What was measured:
Pseudomonas aeruginosa = experiment: Antibacterial activity against Pseudomonas aeruginosa ATCC 27853 after 16 to 20 hrs by two fold serial dilution method; assay type: functional
Procedure, shortened: (§1)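 MIC as lowest concentration giving complete inhibition of growth after 20 h; at least three independent experiments, each in duplicate.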

Escherichia coli = experiment: Antibacterial activity against Escherichia coli ATCC 25922 after 16 to 20 hrs by two fold serial dilution method; assay type: functional; procedure, shortened: as §1
Enterococcus faecalis = experiment: Antibacterial activity against vancomycin resistant Enterococcus faecalis ATCC 700802 after 16 to 20 hrs by two fold serial dilution method; assay type: functional
Procedure, shortened: (§2)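 Broth MIC: the lowest concentration giving complete growth inhibition after 20 h. Run at least three times, in duplicate each time.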

Staphylococcus aureus [1] = experiment: Antibacterial activity against methicillin-resistant Staphylococcus aureus ATCC 33591 after 16 to 20 hrs by two fold serial dilution method; assay type: functional; procedure, shortened: as §2
[2] = tested on: Staphylococcus epidermidis; experiment: Antibacterial activity against methicillin-resistant Staphylococcus epidermidis RP62A after 16 to 20 hrs by two fold serial dilution method; assay type: functional; procedure, shortened: as §2
Klebsiella pneumoniae = experiment: Antibacterial activity against Klebsiella pneumoniae ATCC 13383 after 16 to 20 hrs by two fold serial dilution method; assay type: functional; procedure, shortened: as §1
[3] = Cytotoxicity against human HK2 cells assessed as cell viability at 25 ug/ml after 24 hrs by MTT assay; assay type: toxicity, cell-based; details: hk-2, 24 h
Procedure, shortened: (§3)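 Cells seeded at 5×10^4 per well and left 12 h, then exposed 24 h to compound at 100, 50, 25, 12.5 or 6.25 μg/mL diluted in medium. Medium replaced, MTT added for 4 h, solubilized 12 h at 37 °C, A550 read; viability % = (A − Ablank)/(Acontrol − Ablank) × 100. Run at least three times.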

[4] = Hemolytic activity in human RBC after 1 hr; assay type: ADME, cell-based, Erythrocyte; details: human red blood cells
Procedure, shortened: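 Fresh K2EDTA human RBCs, PBS-washed, as 5% v/v suspension mixed 1:1 with compound dilutions, 37 °C for 1 h. Supernatant after centrifugation diluted in PBS, A540 read. % hemolysis relative to 2% Triton X-100 (positive) and PBS (negative). At least three runs, each in duplicate.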

[5] = Cytotoxicity against human K562 cells assessed as cell viability at 25 ug/ml after 24 hrs by MTT assay; assay type: toxicity, cell-based; details: k562, 24 h; procedure, shortened: as §3
Staphylococcus aureus [6] = experiment: Antibacterial activity against methicillin-resistant Staphylococcus aureus ATCC 33591 at 0.5 times MIC after 14 passages; assay type: functional
Procedure, shortened: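 Resistance passaging: the starting MIC was measured as in the MIC assay. Bacteria from the 1/2 MIC well seeded the next day's assay. Repeated daily for 14 passages.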

Staphylococcus aureus [7] = experiment: Bactericidal activity against methicillin-resistant Staphylococcus aureus ATCC 33591 for 10 mins to 2 hrs by time kill assay; assay type: functional
Procedure, shortened: (§4)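 MRSA grown to mid-log in TSB was diluted to 10^6 CFU/mL. […] Samples were diluted 10^2–10^4-fold and plated on TSB agar. CFU were counted after overnight incubation at 37 °C and plotted against time.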

Staphylococcus aureus [8] = experiment: Bactericidal activity against methicillin-resistant Staphylococcus aureus ATCC 33591 assessed as disruption of bacterial membrane at 25 ug/ml after 2 hrs by propidium iodide staining based fluorescence microscopy; assay type: functional
Procedure, shortened: (§5)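 Mid-log MRSA was exposed to compound at 37 °C for 2 h, pelleted and washed three times in PBS. Cells were stained sequentially with PI (5 µg/mL) and DAPI (10 µg/mL), 15 min each on ice in the dark. Imaged with a 100× oil objective; DAPI channel 460 nm, PI channel 620 nm.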

Staphylococcus aureus [9] = experiment: Bactericidal activity against methicillin-resistant Staphylococcus aureus ATCC 33591 at 25 to 50 ug/ml for 10 mins to 2 hrs by time kill assay; assay type: functional; procedure, shortened: as §4
Staphylococcus aureus [10] = experiment: Bactericidal activity against methicillin-resistant Staphylococcus aureus ATCC 33591 assessed as disruption of bacterial membrane at 25 ug/ml after 2 hrs by DAPI staining based fluorescence microscopy; assay type: functional; procedure, shortened: as §5

Row | Compound | MIC (Pseudomonas aeruginosa) | MIC (Escherichia coli) | MIC (Enterococcus faecalis) | MIC (Staphylococcus aureus [1]) | MIC [2] | MIC (Klebsiella pneumoniae) | Activity [3] | HC50 at 1 h [4] | Activity [5] | Activity (Staphylococcus aureus [6]) | Activity (Staphylococcus aureus [7]) | Activity (Staphylococcus aureus [8]) | Activity (Staphylococcus aureus [9]) | Activity (Staphylococcus aureus [10])
1 | CCCCCCCCCC(=O)N[C@@H](Cc1c[nH]c2ccccc12)C(=O)N[C@@H](CC(N)=O)C(=O)N[C@@H](CC(=O)O)C(=O)N[C@@H]1C(=O)NCC(=O)N[C@@H](CCCN)C(=O)N[C@@H](CC(=O)O)C(=O)N[C@H](C)C(=O)N[C@@H](CC(=O)O)C(=O)NCC(=O)N[C@H](CO)C(=O)N[C@@H]([C@H](C)CC(=O)O)C(=O)N[C@@H](CC(=O)c2ccccc2N)C(=O)O[C@@H]1C [DAPTOMYCIN] | > 50 µg/mL | > 50 µg/mL | 1 µg/mL (≈ 0.617 µM) | 0.5 µg/mL (≈ 0.309 µM) | 0.5 µg/mL (≈ 0.309 µM) | > 50 µg/mL |  |  |  |  |  |  |  | 
2 | NCCCC[C@H](N)C(=O)N[C@@H](Cc1ccccc1)CN(CC(=O)NCc1ccc(-c2ccccc2)cc1)C(=O)CC12CC3CC(CC(C3)C1)C2 | 12.5 µg/mL (≈ 18.4 µM) | 6.25 µg/mL (≈ 9.22 µM) | 6.25 µg/mL (≈ 9.22 µM) | 6.25 µg/mL (≈ 9.22 µM) | 6.25 µg/mL (≈ 9.22 µM) | 12.5 µg/mL (≈ 18.4 µM) | Non-Toxic | 160 µg/mL | Non-Toxic |  |  |  |  | 
3 | N=C(N)NCCC[C@H](N)C(=O)N[C@@H](CCCCN)C(=O)N[C@@H](Cc1ccccc1)CN(CC(=O)NCC12CC3CC(CC(C3)C1)C2)C(=O)CC12CC3CC(CC(C3)C1)C2 | 6.25 µg/mL (≈ 7.66 µM) | 6.25 µg/mL (≈ 7.66 µM) | 6.25 µg/mL (≈ 7.66 µM) | 3.12 µg/mL (≈ 3.82 µM) | 3.12 µg/mL (≈ 3.82 µM) | > 25 µg/mL | Non-Toxic | 250 µg/mL | Non-Toxic |  |  |  |  | 
4 | NCCCC[C@H](N)C(=O)N[C@@H](Cc1ccccc1)CN(CC(=O)NCc1cccc2ccccc12)C(=O)c1ccc2ccccc2c1 | 12.5 µg/mL (≈ 19.8 µM) | 25 µg/mL (≈ 39.7 µM) | 25 µg/mL (≈ 39.7 µM) | 25 µg/mL (≈ 39.7 µM) | 12.5 µg/mL (≈ 19.8 µM) | 25 µg/mL (≈ 39.7 µM) | Non-Toxic | 290 µg/mL | Non-Toxic |  |  |  |  | 
5 | NCCCC[C@H](N)C(=O)N[C@@H](Cc1ccccc1)CN(CC(=O)N(Cc1ccccc1)Cc1ccccc1)C(=O)CC12CC3CC(CC(C3)C1)C2 | 25 µg/mL (≈ 36.1 µM) | 6.25 µg/mL (≈ 9.03 µM) | 6.25 µg/mL (≈ 9.03 µM) | 6.25 µg/mL (≈ 9.03 µM) | 6.25 µg/mL (≈ 9.03 µM) | 12.5 µg/mL (≈ 18.1 µM) | Non-Toxic | 180 µg/mL | Non-Toxic |  |  |  |  | 
6 | NCCCC[C@H](NC(=O)[C@@H](N)CCCCN)C(=O)N[C@@H](Cc1ccccc1)CN(CC(=O)NCC12CC3CC(CC(C3)C1)C2)C(=O)CC12CC3CC(CC(C3)C1)C2 | 6.25 µg/mL (≈ 7.93 µM) | 6.25 µg/mL (≈ 7.93 µM) | 6.25 µg/mL (≈ 7.93 µM) | 1.56 µg/mL (≈ 1.98 µM) | 3.12 µg/mL (≈ 3.96 µM) | > 25 µg/mL | Non-Toxic | 280 µg/mL | Non-Toxic | Active | Dose-dependent effect | Active | Active | Active
7 | COLISTIN | 1 µg/mL | 0.5 µg/mL | > 50 µg/mL | > 50 µg/mL | > 50 µg/mL | 0.5 µg/mL |  |  |  |  |  |  |  | 
8 | NCCCC[C@@H](CN(CC(=O)NCc1cccc2ccccc12)C(=O)CCCN)NC(=O)c1ccc2ccccc2c1 | > 50 µg/mL | > 50 µg/mL | 25 µg/mL (≈ 44 µM) | 25 µg/mL (≈ 44 µM) | 25 µg/mL (≈ 44 µM) | > 50 µg/mL |  |  |  |  |  |  |  | 
9 | NCCCC[C@@H](CN(CC(=O)NCc1cccc2ccccc12)C(=O)c1ccc2ccccc2c1)NC(=O)[C@@H](N)CCCCN | > 50 µg/mL | > 50 µg/mL | > 50 µg/mL | > 50 µg/mL | > 50 µg/mL | > 50 µg/mL |  |  |  |  |  |  |  | 
10 | NCCCC[C@H](NC(=O)[C@@H](N)CCCN)C(=O)N[C@@H](Cc1ccccc1)CN(CC(=O)NCC12CC3CC(CC(C3)C1)C2)C(=O)CC12CC3CC(CC(C3)C1)C2 | 6.25 µg/mL (≈ 8.07 µM) | 6.25 µg/mL (≈ 8.07 µM) | 6.25 µg/mL (≈ 8.07 µM) | 3.12 µg/mL (≈ 4.03 µM) | 3.12 µg/mL (≈ 4.03 µM) | > 25 µg/mL | Non-Toxic | 200 µg/mL | Non-Toxic |  |  |  |  | 
11 | CC(C)(C)c1ccc(CNC(=O)CN(C[C@H](Cc2ccccc2)NC(=O)[C@@H](N)CCCCN)C(=O)CC23CC4CC(CC(C4)C2)C3)cc1 | 6.25 µg/mL (≈ 9.5 µM) | 6.25 µg/mL (≈ 9.5 µM) | 6.25 µg/mL (≈ 9.5 µM) | 6.25 µg/mL (≈ 9.5 µM) | 3.12 µg/mL (≈ 4.74 µM) | 6.25 µg/mL (≈ 9.5 µM) | Non-Toxic | 120 µg/mL | Non-Toxic |  |  |  |  | 
12 | NCCCC[C@H](N)C(=O)N[C@@H](Cc1ccccc1)CN(CC(=O)NCc1cc(C(F)(F)F)cc(C(F)(F)F)c1)C(=O)CC12CC3CC(CC(C3)C1)C2 | 6.25 µg/mL (≈ 8.47 µM) | 3.12 µg/mL (≈ 4.23 µM) | 6.25 µg/mL (≈ 8.47 µM) | 3.12 µg/mL (≈ 4.23 µM) | 3.12 µg/mL (≈ 4.23 µM) | 6.25 µg/mL (≈ 8.47 µM) | Non-Toxic | 210 µg/mL | Non-Toxic |  |  |  |  | 
13 | NCCCC[C@H](N)CN(CC(=O)NCc1cccc2ccccc12)C(=O)c1ccc2ccccc2c1 | 6 µg/mL (≈ 12.4 µM) | 25 µg/mL (≈ 51.8 µM) | 25 µg/mL (≈ 51.8 µM) | 25 µg/mL (≈ 51.8 µM) | 25 µg/mL (≈ 51.8 µM) | 25 µg/mL (≈ 51.8 µM) |  |  |  |  |  |  |  | 
14 | NCCCC[C@H](N)C(=O)N[C@@H](Cc1ccccc1)CN(CC(=O)NCc1ccc(C(F)(F)F)cc1)C(=O)CC12CC3CC(CC(C3)C1)C2 | 12.5 µg/mL (≈ 18.7 µM) | 6.25 µg/mL (≈ 9.33 µM) | 6.25 µg/mL (≈ 9.33 µM) | 6.25 µg/mL (≈ 9.33 µM) | 3.12 µg/mL (≈ 4.66 µM) | 6.25 µg/mL (≈ 9.33 µM) | Non-Toxic | 200 µg/mL | Non-Toxic |  |  |  |  | 
15 | NCCCC[C@H](N)C(=O)N[C@@H](Cc1ccccc1)CN(CC(=O)NCc1cccc2ccccc12)C(=O)CC12CC3CC(CC(C3)C1)C2 | 6.12 µg/mL (≈ 9.39 µM) | 12.5 µg/mL (≈ 19.2 µM) | 12.5 µg/mL (≈ 19.2 µM) | 6.25 µg/mL (≈ 9.59 µM) | 6.25 µg/mL (≈ 9.59 µM) | 12.5 µg/mL (≈ 19.2 µM) | Non-Toxic | 225 µg/mL | Non-Toxic |  |  |  |  | 
16 | NCCCC[C@@H](CN(CC(=O)NCc1cccc2ccccc12)C(=O)CC12CC3CC(CC(C3)C1)C2)NC(=O)[C@@H](N)CCCCN | > 50 µg/mL | > 50 µg/mL | > 50 µg/mL | > 50 µg/mL | > 50 µg/mL | > 50 µg/mL |  |  |  |  |  |  |  | 
